According to ChEMBL document CHEMBL1122288, “Relationship between metabolism and radioprotective activity of 2-phenylthiazolidine and its m-bromo derivative” (J Med Chem, 1983):

How the values were obtained:
Mus musculus [1] = experiment: urine levels excreted after administration of benzaldehyde (250 mg/kg) to mice measured at 0-6 hr; format: ADME, organism-based; conditions: in vivo
Outline: (§1)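 [α-14C]Benzaldehyde was given at 250 mg/kg intraperitoneally in Miglyol 812. Mice were kept in separate metabolic cages and fed normally. Urine was collected at 6, 24 and 30 h, and feces were pounded. Radioactivity was measured by liquid scintillation counting and expressed as percent of injected dose excreted, given as mean ± standard error of 4 experiments.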

Mus musculus [2] = experiment: fecal levels excreted after administration of benzaldehyde (250 mg/kg) to mice measured at 0-30h; format: ADME, organism-based; conditions: in vivo; outline: as §1
[3] = urine levels excreted after administration of benzaldehyde (250 mg/kg) to mice measured at 0-24 hr; format: ADME, organism-based; conditions: mouse, read-out: Excretion; outline: as §1
[4] = urine levels excreted after administration of benzaldehyde (250 mg/kg) to mice measured at 24-30 hr; format: ADME, organism-based; conditions: mouse, read-out: Excretion; outline: as §1
Mus musculus [5] = experiment: Percent survival at 15 min time interval between administration (225 mg/kg, ip) and irradiation* in mice; format: functional
Mus musculus [6] = experiment: Percent survival at 1 hr time interval between administration (225mg/kg, ip) and irradiation* in mice; format: functional
Mus musculus [7] = experiment: faecal levels excreted after administration of cysteamine (175 mg/kg) to mice measured at 0-30h; format: ADME, organism-based; conditions: in vivo
Outline: (§2)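 Radiolabelled compound ([³⁵S] or [α-¹⁴C]) given intraperitoneally in Miglyol 812 to mice, which were then housed in separate metabolic cages and fed normally. Faeces were collected over 0-30 h, pounded and counted by liquid scintillation. Values are percent of injected dose, given as mean ± standard error. Each line has its own number of experiments.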

Mus musculus [8] = experiment: urine levels excreted after administration of cysteamine (175 mg/kg) to mice measured at 0-6 hr; format: ADME, organism-based; conditions: in vivo
Outline: (§3)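 [³⁵S]cysteamine 175 mg/kg given intraperitoneally in Miglyol 812 to mice, which were then housed in separate metabolic cages and fed normally. Urine was sampled at 6, 24 and 30 h and counted by liquid scintillation. Values are percent of injected dose excreted, as mean ± standard error of 4-5 experiments. The Mann-Whitney-Wilcoxon test was used for significance.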

[9] = urine levels excreted after administration of cysteamine (175 mg/kg) to mice measured at 24-30 hr; format: ADME, organism-based; conditions: mouse, read-out: Excretion; outline: as §3
Mus musculus [10] = experiment: Percent survival at 2 hr time interval between administration (225 mg/kg, ip) and irradiation* in mice; format: functional
Mus musculus [11] = experiment: urine levels excreted after administration of cysteamine (175 mg/kg) to mice measured at 0-24 hr; format: ADME, organism-based; conditions: in vivo; outline: as §3
Mus musculus [12] = species on record: Mus musculus; experiment: Lethal dose in mice; format: functional
Mus musculus [13] = experiment: fecal levels excreted after administration of 2-phenylthiazolidine (500 mg/kg) to mice measured at 0-30h; format: ADME, organism-based; conditions: in vivo; outline: as §2
Mus musculus [14] = experiment: Percent survival at 15 min time interval between administration (500mg/kg, ip) and irradiation* in mice; format: functional
Mus musculus [15] = experiment: fecal levels excreted after administration of 2-(3-bromophenyl)thiazolidine(500 mg/kg) to mice measured at 0-30h; format: ADME, organism-based; conditions: in vivo; outline: as §2
Mus musculus [16] = experiment: Percent survival at 1 hr time interval between administration (500 mg/kg, ip) and irradiation* in mice; format: functional
Mus musculus [17] = experiment: Percent survival at 2 hr time interval between administration (500 mg/kg, ip) and irradiation* in mice; format: functional
Mus musculus [18] = experiment: Percent survival at 6 hr time interval between administration (500 mg/kg, ip) and irradiation* in mice; format: functional

In the case of `O=Cc1ccccc1` [BENZALDEHYDE], the Excretion (Mus musculus [1]) is reported as 52.6%, the Excretion (Mus musculus [2]) is reported as 0.43% and the dose excreted [3] is reported as 84.2%. The dose excreted [4] was 5%.
Compound `NCCS` [CYSTEAMINE] has a Survival (Mus musculus [5]) of 95%, a Survival (Mus musculus [6]) of 80% and an Excretion (Mus musculus [7]) of 0.92%. The Excretion (Mus musculus [8]) was 42.6%, the dose excreted [9] was 4.1% and the Survival (Mus musculus [10]) was 45%. It also gave an Excretion (Mus musculus [11]) of 55.7% and an LD50 (Mus musculus [12]) of 450 mg/kg.
In the case of `c1ccc(C2NCC[35S]2)cc1` (stereo in doubt; 1a), the Excretion (Mus musculus [13]) is reported as 0.42%.
For `Brc1cccc(C2NCCS2)c1` (stereo not drawn), the Survival (Mus musculus [14]) was 20%, the Excretion (Mus musculus [15]) was 0.43% and the Survival (Mus musculus [16]) was 100%. It also gave an LD50 (Mus musculus [12]) of 1000 mg/kg.
`c1ccc(C2NCCS2)cc1` (stereo not drawn) gave a Survival (Mus musculus [17]) of 100%, a Survival (Mus musculus [18]) of 85% and a Survival (Mus musculus [14]) of 100%. The Survival (Mus musculus [16]) was 100% and the LD50 (Mus musculus [12]) was 1000 mg/kg.
With `c1ccc(C2NCC[35S]2)cc1` (stereo in doubt; 1b) the Excretion (Mus musculus [13]) was 0.6%.
